Columns and labels:
Format in all cases: functional
MCF7 [1] = test: Induction of apoptosis in human MCF7 cells assessed as early apoptotic cells at 1 uM after 6 hrs by Annexin V-FITC/propidium iodide staining-based flow cytometric analysis (reference value: 2%)
Summary of the method: (§1)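 Log-phase cells seeded in 6-well plates and treated after adhesion; incubated in cycles of 6 h on/6 h off up to 48 h. Collected after PBS washes and trypsin, resuspended in Ca2+-enriched binding buffer. Stained with annexin V (1 µg/mL) plus PI (0.5 µg/mL) 15 min in the dark at room temperature. 10,000 events, FL1 vs FL2. At least three repeats.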

MCF7 [2] = test: Induction of apoptosis in human MCF7 cells assessed as early apoptotic cells at 5 uM after 48 hrs by Annexin V-FITC/propidium iodide staining-based flow cytometric analysis (reference value: 9.1%); summary of the method: as §1
MCF7 [3] = test: Induction of apoptosis in human MCF7 cells assessed as necrotic cells at 10 uM after 24 hrs by Annexin V-FITC/propidium iodide staining-based flow cytometric analysis (reference value: 0.1%)
MCF7 [4] = test: Induction of apoptosis in human MCF7 cells assessed as necrotic cells at 10 uM after 24 hrs by Annexin V-FITC/propidium iodide staining-based flow cytometric analysis (reference value: 0.2%)
MCF7 [5] = test: Induction of apoptosis in human MCF7 cells assessed as late apoptotic cells at 1 uM after 24 hrs by Annexin V-FITC/propidium iodide staining-based flow cytometric analysis (reference value: 5.6%); summary of the method: as §1
MCF7 [6] = test: Induction of apoptosis in human MCF7 cells assessed as early apoptotic cells at 25 uM after 6 hrs by Annexin V-FITC/propidium iodide staining-based flow cytometric analysis (reference value: 2%); summary of the method: as §1
MCF7 [7] = test: Induction of apoptosis in human MCF7 cells assessed as early apoptotic cells at 5 uM after 6 hrs by Annexin V-FITC/propidium iodide staining-based flow cytometric analysis (reference value: 2%); summary of the method: as §1
MCF7 [8] = test: Induction of apoptosis in human MCF7 cells assessed as late apoptotic cells at 25 uM after 24 hrs by Annexin V-FITC/propidium iodide staining-based flow cytometric analysis (reference value: 5.6%); summary of the method: as §1
MCF7 [9] = test: Induction of apoptosis in human MCF7 cells assessed as late apoptotic cells at 1 uM after 6 hrs by Annexin V-FITC/propidium iodide staining-based flow cytometric analysis (reference value: 4.7%); summary of the method: as §1
MCF7 [10] = test: Induction of apoptosis in human MCF7 cells assessed as viable cells at 1 uM after 24 hrs by Annexin V-FITC/propidium iodide staining-based flow cytometric analysis (reference value: 92.1%); conditions: MCF7, 24 h, read-out: Activity
MCF7 [11] = test: Induction of apoptosis in human MCF7 cells assessed as late apoptotic cells at 10 uM after 6 hrs by Annexin V-FITC/propidium iodide staining-based flow cytometric analysis (reference value: 4.7%); summary of the method: as §1
MCF7 [12] = test: Induction of apoptosis in human MCF7 cells assessed as necrotic cells at 5 uM after 24 hrs by Annexin V-FITC/propidium iodide staining-based flow cytometric analysis (reference value: 0.1%)
MCF7 [13] = test: Induction of apoptosis in human MCF7 cells assessed as early apoptotic cells at 50 uM after 24 hrs by Annexin V-FITC/propidium iodide staining-based flow cytometric analysis (reference value: 2.1%); summary of the method: as §1
MCF7 [14] = test: Induction of apoptosis in human MCF7 cells assessed as early apoptotic cells at 10 uM after 48 hrs by Annexin V-FITC/propidium iodide staining-based flow cytometric analysis (reference value: 9.1%); summary of the method: as §1
MCF7 [15] = test: Induction of apoptosis in human MCF7 cells assessed as viable cells at 25 uM after 24 hrs by Annexin V-FITC/propidium iodide staining-based flow cytometric analysis (reference value: 92.1%); conditions: MCF7, 24 h, read-out: Activity
MCF7 [16] = test: Induction of apoptosis in human MCF7 cells assessed as necrotic cells at 1 uM after 24 hrs by Annexin V-FITC/propidium iodide staining-based flow cytometric analysis (reference value: 0.2%)
MCF7 [17] = test: Induction of apoptosis in human MCF7 cells assessed as late apoptotic cells at 5 uM after 6 hrs by Annexin V-FITC/propidium iodide staining-based flow cytometric analysis (reference value: 4.7%); summary of the method: as §1
MCF7 [18] = test: Induction of apoptosis in human MCF7 cells assessed as late apoptotic cells at 10 uM after 24 hrs by Annexin V-FITC/propidium iodide staining-based flow cytometric analysis (reference value: 5.6%); summary of the method: as §1
MCF7 [19] = test: Induction of apoptosis in human MCF7 cells assessed as early apoptotic cells at 5 uM after 24 hrs by Annexin V-FITC/propidium iodide staining-based flow cytometric analysis (reference value: 2.1%); summary of the method: as §1
MCF7 [20] = test: Induction of apoptosis in human MCF7 cells assessed as viable cells at 10 uM after 48 hrs by Annexin V-FITC/propidium iodide staining-based flow cytometric analysis (reference value: 87.9%); conditions: MCF7, 48 h, read-out: Activity
MCF7 [21] = test: Induction of apoptosis in human MCF7 cells assessed as necrotic cells at 25 uM after 24 hrs by Annexin V-FITC/propidium iodide staining-based flow cytometric analysis (reference value: 0.1%)
MCF7 [22] = test: Induction of apoptosis in human MCF7 cells assessed as early apoptotic cells at 25 uM after 24 hrs by Annexin V-FITC/propidium iodide staining-based flow cytometric analysis (reference value: 2.1%); summary of the method: as §1
MCF7 [23] = test: Induction of apoptosis in human MCF7 cells assessed as early apoptotic cells at 10 uM after 24 hrs by Annexin V-FITC/propidium iodide staining-based flow cytometric analysis (reference value: 2.1%); summary of the method: as §1
MCF7 [24] = test: Induction of apoptosis in human MCF7 cells assessed as viable cells at 5 uM after 24 hrs by Annexin V-FITC/propidium iodide staining-based flow cytometric analysis (reference value: 92.1%); conditions: MCF7, 24 h, read-out: Activity
MCF7 [25] = test: Induction of apoptosis in human MCF7 cells assessed as early apoptotic cells at 1 uM after 24 hrs by Annexin V-FITC/propidium iodide staining-based flow cytometric analysis (reference value: 2.1%); summary of the method: as §1
MCF7 [26] = test: Induction of apoptosis in human MCF7 cells assessed as viable cells at 1 uM after 6 hrs by Annexin V-FITC/propidium iodide staining-based flow cytometric analysis (reference value: 92.8%); conditions: MCF7, 6 h, read-out: Activity
MCF7 [27] = test: Induction of apoptosis in human MCF7 cells assessed as late apoptotic cells at 5 uM after 24 hrs by Annexin V-FITC/propidium iodide staining-based flow cytometric analysis (reference value: 5.6%); summary of the method: as §1
MCF7 [28] = test: Induction of apoptosis in human MCF7 cells assessed as late apoptotic cells at 25 uM after 48 hrs by Annexin V-FITC/propidium iodide staining-based flow cytometric analysis (reference value: 2.8%); summary of the method: as §1
MCF7 [29] = test: Induction of apoptosis in human MCF7 cells assessed as early apoptotic cells at 10 uM after 6 hrs by Annexin V-FITC/propidium iodide staining-based flow cytometric analysis (reference value: 2%); summary of the method: as §1
MCF7 [30] = test: Induction of apoptosis in human MCF7 cells assessed as necrotic cells at 25 uM after 6 hrs by Annexin V-FITC/propidium iodide staining-based flow cytometric analysis (reference value: 0.5%)
MCF7 [31] = test: Induction of apoptosis in human MCF7 cells assessed as late apoptotic cells at 2505 uM after 24 hrs by Annexin V-FITC/propidium iodide staining-based flow cytometric analysis (reference value: 5.6%); summary of the method: as §1

Structure (SMILES): COc1cc([C@@H]2c3cc4c(cc3[C@@H](O[C@@H]3O[C@@H]5CO[C@@H](C)O[C@H]5[C@H](O)[C@H]3O)[C@H]3COC(=O)[C@H]23)OCO4)cc(OC)c1O [ETOPOSIDE]
- Activity (MCF7 [1]): 1.6%
- Activity (MCF7 [2]): 62.1%
- Activity (MCF7 [3]): 1.4%
- Activity (MCF7 [4]): 0.8%
- Activity (MCF7 [5]): 6.8%
- Activity (MCF7 [6]): 1.9%
- Activity (MCF7 [7]): 2%
- Activity (MCF7 [8]): 7.7%
- Activity (MCF7 [9]): 7.1%
- viability at 1 µM (MCF7 [10]): 90.7%
- Activity (MCF7 [11]): 9.1%
- Activity (MCF7 [12]): 1.2%
- Activity (MCF7 [13]): 12.4%
- Activity (MCF7 [14]): 60.5%
- viability at 25 µM (MCF7 [15]): 81.1%
- Activity (MCF7 [16]): 0.2%
- Activity (MCF7 [17]): 7.6%
- Activity (MCF7 [18]): 11.5%
- Activity (MCF7 [19]): 6.7%
- viability at 10 µM (MCF7 [20]): 20.7%
- Activity (MCF7 [21]): 1.6%
- Activity (MCF7 [22]): 10.4%
- Activity (MCF7 [23]): 13.8%
- viability at 5 µM (MCF7 [24]): 84.2%
- Activity (MCF7 [25]): 2.2%
- viability at 1 µM (MCF7 [26]): 90.8%
- Activity (MCF7 [27]): 8.4%
- Activity (MCF7 [28]): 19.7%
- Activity (MCF7 [29]): 2.2%
- Activity (MCF7 [30]): 0.8%
- Activity (MCF7 [31]): 12.7%

Source: ChEMBL document CHEMBL4346667 (Eur J Med Chem, 2019)
